Calls of active or inactive are those of the source. The rule behind the calls is not given here.
Legend:
T47D [1] = test: Inhibition of PR-B mRNA gene expression in human T47D cells at 100 nM by syber green assay; assay type: functional
Outline: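 T47D cells in RPMI-1640 with 10% FBS, NEAA, insulin, 37 °C, 5% CO2. Plated two days before transfection without antibiotics. Oligofectamine-mediated duplex RNA transfection at 100 nM final, medium changed at 24 h, harvest five days post-transfection. Total RNA extracted with TRIzol. hPR mRNA quantified by SYBR Green qPCR: 50 °C 2 min, 95 °C 10 min, then 40 cycles of 95 °C 15 s / 60 °C 1 min.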

T47D [2] = test: Inhibition of PR-A mRNA gene expression in human T47D cells at 100 nM by syber green assay; assay type: functional
Outline: (§1)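 T47D cells plated at 80,000/well without antibiotics two days before Oligofectamine transfection with agRNA duplex (25 or 100 nM final); medium changed at 24 h, harvest day 5 unless stated otherwise. TRIzol total RNA; PR mRNA by real-time PCR with SYBR Green: 50 °C 2 min, 95 °C 10 min, 40 cycles 95 °C 15 s/60 °C 1 min.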

T47D [3] = test: Inhibition of PR-A gene expression in human T47D cells at 25 nM by syber green assay; assay type: functional; outline: as §1
T47D [4] = test: Inhibition of PR-B gene expression in human T47D cells at 25 nM by syber green assay; assay type: functional; outline: as §1
T47D [5] = test: Inhibition of PR-B gene expression in human T47D cells at 25 nM by syber green assay in presence of 10 nM estradiol; assay type: functional, cell-based
T47D [6] = test: Inhibition of PR-A gene expression in human T47D cells at 25 nM by syber green assay in presence of 10 nM estradiol; assay type: functional, cell-based

Row | SMILES | inhibition at 0.1 µM (T47D [1]) | inhibition at 0.1 µM (T47D [2]) | inhibition at 0.025 µM (T47D [3]) | inhibition at 0.025 µM (T47D [4]) | inhibition (T47D [5]) | inhibition (T47D [6])
1 | Cc1cn(CC(=O)N(CCNC(=O)CN(CCNC(=O)CN(CCNC(=O)CN(CCNC(=O)CN(CCNC(=O)CN(CCNC(=O)CN(CCNC(=O)CN(CCNC(=O)CN(CCNC(=O)CN(CCNC(=O)CN(CCNC(=O)CN(CCNC(=O)CN(CCNC(=O)CN(CCNC(=O)CN(CCNC(=O)CN(CCNC(=O)CN(CCNC(=O)CN(CCNC(=O)CN(CCNC(=O)CN(CCNC(=O)CN)C(=O)Cn2cnc3c(=O)[nH]c(N)nc32)C(=O)Cn2cnc3c(=O)[nH]c(N)nc32)C(=O)Cn2ccc(N)nc2=O)C(=O)Cn2cnc3c(=O)[nH]c(N)nc32)C(=O)Cn2ccc(=O)[nH]c2=O)C(=O)Cn2ccc(=O)[nH]c2=O)C(=O)Cn2cnc3c(=O)[nH]c(N)nc32)C(=O)Cn2ccc(=O)[nH]c2=O)C(=O)Cn2ccc(=O)[nH]c2=O)C(=O)Cn2cnc3c(N)ncnc32)C(=O)Cn2cnc3c(=O)[nH]c(N)nc32)C(=O)Cn2cnc3c(N)ncnc32)C(=O)Cn2cnc3c(N)ncnc32)C(=O)Cn2cnc3c(N)ncnc32)C(=O)Cn2cnc3c(=O)[nH]c(N)nc32)C(=O)Cn2ccc(N)nc2=O)C(=O)Cn2ccc(=O)[nH]c2=O)C(=O)Cn2cnc3c(=O)[nH]c(N)nc32)C(=O)Cn2ccc(=O)[nH]c2=O)CC(=O)NCCN(CC(=O)NCC(=O)O)C(=O)Cn2cc(C)c(=O)[nH]c2=O)c(=O)[nH]c1=O | < 20% | < 20% | < 20% | < 20% | Active | Active
2 | Cc1cn(CC(=O)N(CCNC(=O)CN(CCNC(=O)CN(CCNC(=O)CN(CCNC(=O)CN(CCNC(=O)CN(CCNC(=O)CN(CCNC(=O)CN(CCNC(=O)CN(CCNC(=O)CN(CCNC(=O)CN(CCNC(=O)CN(CCNC(=O)CN(CCNC(=O)CN(CCNC(=O)CN(CCNC(=O)CN(CCNC(=O)CN(CCNC(=O)CN(CCNC(=O)CN(CCNC(=O)CN(CCNC(=O)CN)C(=O)Cn2cnc3c(=O)[nH]c(N)nc32)C(=O)Cn2cnc3c(=O)[nH]c(N)nc32)C(=O)Cn2cnc3c(=O)[nH]c(N)nc32)C(=O)Cn2ccc(N)nc2=O)C(=O)Cn2ccc(N)nc2=O)C(=O)Cn2ccc(=O)[nH]c2=O)C(=O)Cn2ccc(N)nc2=O)C(=O)Cn2ccc(N)nc2=O)C(=O)Cn2ccc(N)nc2=O)C(=O)Cn2ccc(=O)[nH]c2=O)C(=O)Cn2cnc3c(N)ncnc32)C(=O)Cn2cnc3c(=O)[nH]c(N)nc32)C(=O)Cn2cnc3c(N)ncnc32)C(=O)Cn2cnc3c(=O)[nH]c(N)nc32)C(=O)Cn2cnc3c(=O)[nH]c(N)nc32)C(=O)Cn2cnc3c(N)ncnc32)C(=O)Cn2cnc3c(=O)[nH]c(N)nc32)C(=O)Cn2cnc3c(=O)[nH]c(N)nc32)C(=O)Cn2cnc3c(N)ncnc32)CC(=O)NCCN(CC(=O)NCC(=O)O)C(=O)Cn2cc(C)c(=O)[nH]c2=O)c(=O)[nH]c1=O | < 20% | < 20% | < 20% | < 20% | Active | Active
3 | Cc1cn(CC(=O)N(CCNC(=O)CN(CCNC(=O)CN(CCNC(=O)CN(CCNC(=O)CN(CCNC(=O)CN(CCNC(=O)CN(CCNC(=O)CN(CCNC(=O)CN(CCNC(=O)CN(CCNC(=O)CN(CCNC(=O)CN(CCNC(=O)CN(CCNC(=O)CN(CCNC(=O)CN(CCNC(=O)CN(CCNC(=O)CN(CCNC(=O)CN(CCNC(=O)CN(CCNC(=O)CN(CCNC(=O)CN)C(=O)Cn2ccc(=O)[nH]c2=O)C(=O)Cn2ccc(N)nc2=O)C(=O)Cn2ccc(N)nc2=O)C(=O)Cn2ccc(N)nc2=O)C(=O)Cn2ccc(=O)[nH]c2=O)C(=O)Cn2cnc3c(N)ncnc32)C(=O)Cn2cnc3c(=O)[nH]c(N)nc32)C(=O)Cn2cnc3c(N)ncnc32)C(=O)Cn2cnc3c(=O)[nH]c(N)nc32)C(=O)Cn2cnc3c(=O)[nH]c(N)nc32)C(=O)Cn2cnc3c(N)ncnc32)C(=O)Cn2cnc3c(=O)[nH]c(N)nc32)C(=O)Cn2cnc3c(=O)[nH]c(N)nc32)C(=O)Cn2cnc3c(N)ncnc32)C(=O)Cn2cnc3c(=O)[nH]c(N)nc32)C(=O)Cn2cnc3c(=O)[nH]c(N)nc32)C(=O)Cn2ccc(N)nc2=O)C(=O)Cn2cnc3c(=O)[nH]c(N)nc32)C(=O)Cn2ccc(=O)[nH]c2=O)CC(=O)NCCN(CC(=O)NCC(=O)O)C(=O)Cn2cc(C)c(=O)[nH]c2=O)c(=O)[nH]c1=O | 48% | 41% | < 20% | < 20% | Active | Active
4 | Cc1cn(CC(=O)N(CCNC(=O)CN(CCNC(=O)CN(CCNC(=O)CN(CCNC(=O)CN(CCNC(=O)CN(CCNC(=O)CN(CCNC(=O)CN(CCNC(=O)CN(CCNC(=O)CN(CCNC(=O)CN(CCNC(=O)CN(CCNC(=O)CN(CCNC(=O)CN(CCNC(=O)CN(CCNC(=O)CN(CCNC(=O)CN(CCNC(=O)CN(CCNC(=O)CN(CCNC(=O)CN(CCNC(=O)CN(CCNC(=O)CN)C(=O)Cn2ccc(=O)[nH]c2=O)C(=O)Cn2ccc(N)nc2=O)C(=O)Cn2ccc(=O)[nH]c2=O)C(=O)Cn2cnc3c(=O)[nH]c(N)nc32)C(=O)Cn2cnc3c(=O)[nH]c(N)nc32)C(=O)Cn2ccc(N)nc2=O)C(=O)Cn2ccc(N)nc2=O)C(=O)Cn2cnc3c(N)ncnc32)C(=O)Cn2cnc3c(=O)[nH]c(N)nc32)C(=O)Cn2ccc(=O)[nH]c2=O)C(=O)Cn2ccc(N)nc2=O)C(=O)Cn2ccc(N)nc2=O)C(=O)Cn2cnc3c(N)ncnc32)C(=O)Cn2ccc(N)nc2=O)C(=O)Cn2cnc3c(N)ncnc32)C(=O)Cn2cnc3c(=O)[nH]c(N)nc32)C(=O)Cn2ccc(N)nc2=O)C(=O)Cn2ccc(=O)[nH]c2=O)C(=O)Cn2cnc3c(=O)[nH]c(N)nc32)C(=O)Cn2cc(C)c(=O)[nH]c2=O)CC(=O)O)c(=O)[nH]c1=O | 100% | 97% | 38% | 50% | Active | Active
5 | Cc1cn(CC(=O)N(CCNC(=O)CN(CCNC(=O)CN(CCNC(=O)CN(CCNC(=O)CN(CCNC(=O)CN(CCNC(=O)CN(CCNC(=O)CN(CCNC(=O)CN(CCNC(=O)CN(CCNC(=O)CN(CCNC(=O)CN(CCNC(=O)CN(CCNC(=O)CN(CCNC(=O)CN(CCNC(=O)CN(CCNC(=O)CN(CCNC(=O)CN(CCNC(=O)CN(CCNC(=O)CN(CCNC(=O)CN)C(=O)Cn2ccc(N)nc2=O)C(=O)Cn2cnc3c(=O)[nH]c(N)nc32)C(=O)Cn2ccc(=O)[nH]c2=O)C(=O)Cn2ccc(=O)[nH]c2=O)C(=O)Cn2cnc3c(=O)[nH]c(N)nc32)C(=O)Cn2ccc(=O)[nH]c2=O)C(=O)Cn2ccc(=O)[nH]c2=O)C(=O)Cn2cnc3c(N)ncnc32)C(=O)Cn2cnc3c(=O)[nH]c(N)nc32)C(=O)Cn2cnc3c(N)ncnc32)C(=O)Cn2cnc3c(N)ncnc32)C(=O)Cn2cnc3c(N)ncnc32)C(=O)Cn2cnc3c(=O)[nH]c(N)nc32)C(=O)Cn2ccc(N)nc2=O)C(=O)Cn2ccc(=O)[nH]c2=O)C(=O)Cn2cnc3c(=O)[nH]c(N)nc32)C(=O)Cn2ccc(=O)[nH]c2=O)C(=O)Cn2ccc(N)nc2=O)C(=O)Cn2ccc(=O)[nH]c2=O)CC(=O)NCCN(CC(=O)NCC(=O)O)C(=O)Cn2cc(C)c(=O)[nH]c2=O)c(=O)[nH]c1=O | 26% | 29% | < 20% | < 20% | Active | Active
6 | Cc1cn(CC(=O)N(CCNC(=O)CN(CCNC(=O)CN(CCNC(=O)CN(CCNC(=O)CN(CCNC(=O)CN(CCNC(=O)CN(CCNC(=O)CN(CCNC(=O)CN(CCNC(=O)CN(CCNC(=O)CN(CCNC(=O)CN(CCNC(=O)CN(CCNC(=O)CN(CCNC(=O)CN(CCNC(=O)CN(CCNC(=O)CN(CCNC(=O)CN(CCNC(=O)CN(CCNC(=O)CN(CCNC(=O)CN)C(=O)Cn2cnc3c(N)ncnc32)C(=O)Cn2cnc3c(=O)[nH]c(N)nc32)C(=O)Cn2ccc(N)nc2=O)C(=O)Cn2ccc(=O)[nH]c2=O)C(=O)Cn2cnc3c(=O)[nH]c(N)nc32)C(=O)Cn2ccc(=O)[nH]c2=O)C(=O)Cn2ccc(N)nc2=O)C(=O)Cn2ccc(=O)[nH]c2=O)C(=O)Cn2cnc3c(=O)[nH]c(N)nc32)C(=O)Cn2cnc3c(=O)[nH]c(N)nc32)C(=O)Cn2ccc(N)nc2=O)C(=O)Cn2ccc(N)nc2=O)C(=O)Cn2cnc3c(N)ncnc32)C(=O)Cn2cnc3c(=O)[nH]c(N)nc32)C(=O)Cn2ccc(=O)[nH]c2=O)C(=O)Cn2ccc(N)nc2=O)C(=O)Cn2ccc(N)nc2=O)C(=O)Cn2cnc3c(N)ncnc32)C(=O)Cn2ccc(N)nc2=O)CC(=O)NCCN(CC(=O)NCC(=O)O)C(=O)Cn2cc(C)c(=O)[nH]c2=O)c(=O)[nH]c1=O | 87% | 63% | 34% | 40% | Active | Active
